Screening results as filed in PubChem BioAssay.
HKDC1 inh: HKDC1 hexokinase inhibitors, primary screen, biochemical, fluorescence, uHTS | Q2TB90 | recombinant HKDC1, G6PDH/diaphorase resazurin coupled fluorescence | inhibition, % at 20 µM | actives 0.16% (n = 340,000) | AID 493160, 2011;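 active means inhibition above about 35% when tested at 20 µM, limit read from the data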;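 further: plate controls were DMSO wells with enzyme for no effect and DMSO wells lacking enzyme for full effect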
Target sequence (Q2TB90 whole entry, looked up): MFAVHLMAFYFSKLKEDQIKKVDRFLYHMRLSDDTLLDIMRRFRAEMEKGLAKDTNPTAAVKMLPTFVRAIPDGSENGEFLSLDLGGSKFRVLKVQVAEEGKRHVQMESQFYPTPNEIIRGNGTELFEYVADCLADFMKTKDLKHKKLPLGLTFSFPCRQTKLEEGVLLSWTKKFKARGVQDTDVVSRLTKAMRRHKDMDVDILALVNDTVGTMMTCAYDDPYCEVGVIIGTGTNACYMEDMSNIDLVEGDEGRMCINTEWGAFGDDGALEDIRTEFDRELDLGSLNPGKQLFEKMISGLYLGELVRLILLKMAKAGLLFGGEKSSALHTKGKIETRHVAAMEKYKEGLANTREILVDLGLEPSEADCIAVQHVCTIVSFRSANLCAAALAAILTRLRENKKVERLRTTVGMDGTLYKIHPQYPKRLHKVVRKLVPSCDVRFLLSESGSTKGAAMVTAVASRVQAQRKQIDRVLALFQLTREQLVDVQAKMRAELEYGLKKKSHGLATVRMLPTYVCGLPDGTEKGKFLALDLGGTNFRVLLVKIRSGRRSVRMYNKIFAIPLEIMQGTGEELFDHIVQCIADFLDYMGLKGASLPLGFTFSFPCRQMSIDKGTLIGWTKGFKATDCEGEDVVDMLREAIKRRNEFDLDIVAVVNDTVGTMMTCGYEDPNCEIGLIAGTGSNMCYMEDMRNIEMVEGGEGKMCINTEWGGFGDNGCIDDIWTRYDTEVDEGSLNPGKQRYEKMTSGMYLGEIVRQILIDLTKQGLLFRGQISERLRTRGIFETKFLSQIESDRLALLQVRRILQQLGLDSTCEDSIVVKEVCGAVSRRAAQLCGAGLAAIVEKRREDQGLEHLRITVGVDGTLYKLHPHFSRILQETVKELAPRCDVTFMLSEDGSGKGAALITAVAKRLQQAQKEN
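System: Recombinant HKDC1 hexokinase | Amount: HKDC1 at 5 µg/mL | Reagent: Glucose with 1 mM ATP | Doses: Single 20 µM dose | Incubation: Reaction time 90 min, room temperature, protected from light | Signal: Coupled resazurin fluorescence, excitation 525 nm, emission 613 nm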
TbHK1 inh: Trypanosoma brucei hexokinase 1 inhibitors, primary screen, biochemical, G6PDH-coupled NADH absorbance, MLSCN library | hexokinase 1 [Trypanosoma brucei] | recombinant TbHK1, G6PDH-coupled NADH A340 | inhibition, % at 10 µM | actives 0.11% (n = 220,000);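 active means inhibition of 50% or more in the single-dose primary screen; inactive means inhibition below 50%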
PfG6PD inh: PfG6PD enzyme inhibitors, primary screen, biochemical, fluorescence intensity, uHTS; glucose-6-phosphate dehydrogenase-6-phosphogluconolactonase (Plasmodium falciparum 3D7); PfGluPho enzyme, NADPH resazurin-diaphorase fluorescence; inhibition, % at 20 µM; actives 0.78% (n = 350,000); AID 504690, 2011;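 active means inhibition reaching at least a set limit at 20 µM in the primary screen, cut at about 59% in these data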;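 further: 0% = DMSO wells with substrate and 100% = DMSO wells lacking glucose-6-phosphate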
PHOSPHO1 block: PubChem AID 1565; Phosphoethanolamine/phosphocholine phosphatase (Homo sapiens), Q8TCT1; recombinant PHOSPHO1, absorbance phosphatase assay; inhibition, % at 13.3 µM; actives 1.1% (n = 290,000); in the data active means inhibition above about 60%
EP2 mod: EP2 receptor modulators, cAMP readout, primary screen, cell-based, HTRF cAMP, PGE2 stimulation | AID 940, 2007 | EP2-expressing cells, cAMP HTRF FRET, PGE2 co-stimulation | actives 0.83% (n = 260,000) | induction, % at 25 µM | Prostaglandin E2 receptor EP2 subtype (Homo sapiens), P43116;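 active means compounds whose cAMP rise, as percent of the full-agonist control response, exceeds 60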;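 further: rat C6 glioma line stably carrying human EP2 under a CMV promoter; the protocol text gives 20 µM as final concentration; 100% = response of wells given 1 µM PGE2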
EP2 antag: human EP2 receptor antagonists, primary screen, TR-FRET cAMP, C6 glioma cells; inhibition, % at 25 µM; actives 0.52% (n = 260,000); C6 glioma cells expressing human EP2; cells stimulated with saturating PGE2; Prostaglandin E2 receptor EP2 subtype (Homo sapiens), P43116;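 active means percent inhibition above 40 after rounding to a whole number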;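 further: rat C6 glioma host cells with rolipram phosphodiesterase inhibitor present; the protocol text gives 20 µM as final concentration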
PfGluPho conf: PfG6PD inhibitors, hit retest, confirmation, biochemical, fluorescence intensity, single concentration; actives 34% (n = 2,400); inhibition, % at 20 µM; recombinant PfGluPho, NADPH-diaphorase-resazurin fluorescence; shares compounds with PfG6PD inh;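 active means inhibition of at least 50% at 20 µM in any single replicate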;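 further: 0% = DMSO with substrate and 100% = DMSO lacking glucose-6-phosphate substrate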
Diaphorase 10uM: diaphorase inhibitors and chemical oxidizers, confirmation, counter-screen for P. falciparum G6PD inhibitor project, biochemical, fluorescence intensity, 10 µM NADPH; AID 504862, 2011; inhibition, % at 20 µM; shares compounds with PfG6PD inh; diaphorase-coupled resazurin reduction, NADPH 10 uM; actives 39% (n = 820);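 active means average inhibition reaching 50% or more with the compound at 20 µM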;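 further: resorufin red fluorescence formed as diaphorase reduces resazurin using NADPH; 0% = DMSO with enzyme and 100% = DMSO without enzyme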
Diaph ctr 30uM: diaphorase inhibitors and chemical oxidizers, confirmation, counter-screen for P. falciparum G6PD inhibitor project, biochemical, fluorescence intensity, 30 µM NADPH; shares compounds with PfG6PD inh; Diaphorase/resazurin coupled assay, resorufin fluorescence; inhibition, % at 20 µM; actives 29% (n = 820);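 active means inhibition averaging 50% or more, tested at 20 µM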;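 further: 0% = DMSO with enzyme and 100% = DMSO wells lacking diaphorase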
* marks the source's active call; other numbers are inactive results; / = not tested or not shown. Sampled rows, rich in hits. Any-hit rate of the full collection: about 2.5%.

SMILES | HKDC1 inh | TbHK1 inh | PfG6PD inh | PHOSPHO1 block | EP2 mod | EP2 antag | PfGluPho conf | others
COc1ccc(Nc2ccc(OC)cc2)cc1 | 8.7 | -2.9 | 63.8* | 15.7 | -0.9 | 10.2 | 25.2
COc1ccc(-n2c(COc3ccccc3)n[nH]c2=S)cc1 | 2.9 | / | 22.9 | -51.1 | / | / | /
CCOC(=O)Cn1cnc2sc(C)c(-c3ccc(F)cc3)c2c1=O | / | / | / | / | 9.4 | 10.6 | /
Nc1nc(-c2cc(O)ccc2[N+](=O)[O-])cc(-c2ccccc2)c1[N+](=O)[O-] | 11.7 | / | 75.5* | 29.0 | / | / | -4.1
Cn1c(SCC(=O)Nc2cccc(F)c2)nnc1-c1ccco1 | / | / | / | / | 1.8 | 12.2 | /
CCN(CC)S(=O)(=O)c1ccc(Cl)c(NC(=O)COc2ccc3c(C)cc(=O)oc3c2)c1 | -6.0 | -15.9 | -13.2 | 14.0 | 2.6 | 8.2 | /
O=c1c2ccccc2sn1-c1cc(S(=O)(=O)N2CCOCC2)ccc1N1CCCC1 | -7.1 | 27.0 | 112.4* | 40.8 | -35.6 | 13.6 | 107.2* | Diaphorase 10uM=-10.3;Diaph ctr 30uM=-6.6
O=C1C2CC=CCC2C(=O)N1Cc1ccccc1 (stereo not given) | 5.3 | -2.8 | -4.4 | -21.3 | 14.5 | 5.5 | /
Cc1ccccc1NC(=O)CSc1nc2c(c(C(F)(F)F)n1)CCCC2 | / | / | / | / | -32.5 | 12.8 | /
COc1ccc(NC(=O)Cn2nc(C)n3c(cc4ccsc43)c2=O)cc1 | / | / | / | / | 6.5 | / | /
CC(C)=CCOc1c2ccoc2c(OCC=C(C)C)c2oc(=O)ccc12 | 15.9 | / | 128.3* | / | / | / | 70.8* | Diaphorase 10uM=63.2*;Diaph ctr 30uM=59.1*
CC1(C)Cc2[nH]c(=S)c(C#N)cc2CO1 | 0.8 | 0.5 | 62.8* | 59.4 | -18.8 | 13.7 | 29.9
COc1cc2c(cc1OC)C(=O)C(Br)CC2 (stereo not given) | / | / | 112.3* | / | / | / | 106.0* | Diaphorase 10uM=100.9*;Diaph ctr 30uM=98.4*
CCOC(=O)c1ccc(-n2c(N)c(C(=O)NCC3CCCO3)sc2=S)cc1 (stereo not given) | -1.8 | -13.2 | 74.1* | 75.7* | -11.4 | 3.0 | 52.9* | Diaphorase 10uM=10.6;Diaph ctr 30uM=12.1
O=C(c1ccco1)N1CCN(C(=O)c2ccc(-c3ccc(Cl)cc3)o2)CC1 | -3.3 | / | 3.0 | / | / | / | /
Nc1c(C(=O)N2CCOCC2)sc(=S)n1-c1ccccc1 | -7.3 | -25.2 | 59.0* | 96.8* | 17.4 | 7.3 | 9.3
O=S(=O)(Cc1cccc(F)c1)c1c[nH]c2ccccc12 | 1.5 | 4.1 | 85.9* | 2.1 | -6.7 | 7.8 | 40.8
Cn1nc(C(F)(F)F)c2cc(NC(=O)OCc3ccc(F)cc3)sc21 | 7.1 | 2.4 | 59.0* | 28.1 | -26.2 | 35.6 | 4.2
Cc1c(Cl)cccc1N=Cc1ccc([N+](=O)[O-])s1 | 3.1 | -1.1 | 77.4* | 21.6 | -2.1 | 6.8 | -5.2
COc1ccc(OCC(=O)OC(C)CN2CCCCC2)cc1 (stereo not given) | -6.5 | / | -15.6 | 23.5 | / | / | /
CN(NS(=O)(=O)c1ccc([N+](=O)[O-])cc1)c1ccccc1 | / | / | 82.3* | / | / | / | 54.9* | Diaphorase 10uM=91.2*;Diaph ctr 30uM=84.8*
CCCSc1cc(NCCOC(C)=O)c([N+](=O)[O-])c2nonc12 | 6.6 | 24.1 | 24.4 | -5.2 | -2.4 | 3.4 | /
O=C(N=Nc1c(O)[nH]c2ccccc12)c1ccccc1NS(=O)(=O)c1cccs1 | 3.8 | 17.5 | 62.4* | 4.2 | -19.4 | 5.5 | 11.9
C(=N\NC1=Nc2cccc3cccc1c23)/c1ccccn1 | 0.2 | -2.9 | 65.3* | -2.1 | -58.6 | 8.8 | 13.7
NC(=S)NN=Cc1nccc2c(N)cccc12 | / | / | 100.3* | / | / | / | 48.7
SMILES | HKDC1 inh | TbHK1 inh | PfG6PD inh | PHOSPHO1 block | EP2 mod | EP2 antag | PfGluPho conf | others
CCOC(=O)C1CCN(C(=O)c2cccc(Cl)c2)CC1 | 4.2 | -1.2 | 0.5 | -2.4 | 9.2 | 5.9 | /
NS(=O)(=O)c1ccccc1 | -7.0 | -6.4 | 20.6 | 18.8 | 21.8 | 5.4 | /
C=CCn1c(CNC(=O)c2ccc(Cl)cc2Cl)n[nH]c1=S | / | / | / | / | -16.9 | 12.3 | /
COc1ccc(CCN2C(=O)CSC2=Nc2ccc(C(C)C)cc2)cc1OC | 4.2 | 30.5 | 47.5 | 11.7 | -23.5 | 1.5 | -8.3
COc1ccc(N=Cc2[nH]c3ccccc3c2O)cc1 | -1.2 | 0.2 | 59.1* | 12.5 | -15.6 | 1.8 | 14.7
CCOC(=O)C1C2C=CC3(CN(CCc4ccccc4)C(=O)C13)O2 (stereo not given) | -5.8 | 9.6 | 3.1 | 8.0 | 24.6 | 10.3 | /
Cc1ccc(C(=O)CSc2nc3ccccc3o2)cc1C | / | / | / | / | 22.0 | 5.0 | /
O=C1C2CCCN2S(=O)(=O)c2ccccc2N1Cc1ccccc1 (stereo not given) | / | / | / | / | 5.1 | / | /
COC(=O)Cc1sc(-c2ccccn2)nc1-c1ccccc1 | -13.7 | -7.9 | 62.8* | -34.7 | 33.5 | 12.0 | 22.6
COc1ccc(N2C(=S)N(C(=O)c3ccccc3)C(=Nc3ccccc3)C2=Nc2ccccc2)cc1 | -12.2 | -24.3 | 64.2* | / | / | 2.3 | 31.3
Cc1cc2oc(=O)cc(COC(=O)c3n[nH]c4ccccc34)c2cc1C | -7.1 | -5.5 | -15.1 | 3.2 | 7.9 | / | /
COC(=O)c1cc(C)[nH]c2c(C)cc3nc4ccccc4c3c12 | 3.0 | -1.5 | 71.3* | -5.5 | -10.6 | 27.5 | -11.9
O=C(Nc1sc2c(c1C(=O)O)CCCC2)c1ccc(F)cc1 | 5.7 | / | 92.6* | 13.5 | / | / | 73.0* | Diaphorase 10uM=55.3*;Diaph ctr 30uM=54.6*
O=C(CSc1ccccn1)N1CCN(c2ccccc2)CC1 | 2.4 | 9.0 | 18.3 | -4.0 | -8.1 | 6.0 | /
CCCCC(=O)N/N=C/c1ccc(Sc2cccc3cccnc23)o1 | -1.1 | -21.7 | 68.1* | -24.5 | -39.4 | 12.3 | 28.6
C=CCn1c(Cc2ccccc2)n[nH]c1=S | 1.6 | -3.1 | 23.9 | 27.1 | 9.1 | 13.2 | /
Cc1cc2c(cc3c(=O)n(CC(=O)NCCN(C(C)C)C(C)C)nc(C)n32)s1 | / | / | / | / | -14.7 | / | /
Cc1ccc(C)c2c1cc(C)c1nnc(SCC(=O)c3cccs3)n12 | 2.6 | -4.2 | 60.5* | -16.2 | 4.8 | 9.3 | 36.3
